Data taken from ChEMBL document CHEMBL1811786, “Identification of MK-5710 ((8aS)-8a-methyl-1,3-dioxo-2-[(1S,2R)-2-phenylcyclo- propyl]-N-(1-phenyl-1H-pyrazol-5-yl)hexahydro-imidazo[1,5-a]pyrazine-7(1H)-carboxamide), a potent smoothened antagonist for use in Hedgehog pathway dependent malignancies, part 2” (Bioorg Med Chem Lett, 2011).
Active and inactive are the calls of the source. The rule behind the calls is not given here.

What was measured:
[1] = molecular target: T1, Protein smoothened (Homo sapiens, UniProt Q99835); assay: Displacement of BODIPY-cyclopamine from human Smo expressed in HEK293 cells in presence of 2% fetal calf serum; assay type: cell-based
T1 sequence (Q99835 whole entry): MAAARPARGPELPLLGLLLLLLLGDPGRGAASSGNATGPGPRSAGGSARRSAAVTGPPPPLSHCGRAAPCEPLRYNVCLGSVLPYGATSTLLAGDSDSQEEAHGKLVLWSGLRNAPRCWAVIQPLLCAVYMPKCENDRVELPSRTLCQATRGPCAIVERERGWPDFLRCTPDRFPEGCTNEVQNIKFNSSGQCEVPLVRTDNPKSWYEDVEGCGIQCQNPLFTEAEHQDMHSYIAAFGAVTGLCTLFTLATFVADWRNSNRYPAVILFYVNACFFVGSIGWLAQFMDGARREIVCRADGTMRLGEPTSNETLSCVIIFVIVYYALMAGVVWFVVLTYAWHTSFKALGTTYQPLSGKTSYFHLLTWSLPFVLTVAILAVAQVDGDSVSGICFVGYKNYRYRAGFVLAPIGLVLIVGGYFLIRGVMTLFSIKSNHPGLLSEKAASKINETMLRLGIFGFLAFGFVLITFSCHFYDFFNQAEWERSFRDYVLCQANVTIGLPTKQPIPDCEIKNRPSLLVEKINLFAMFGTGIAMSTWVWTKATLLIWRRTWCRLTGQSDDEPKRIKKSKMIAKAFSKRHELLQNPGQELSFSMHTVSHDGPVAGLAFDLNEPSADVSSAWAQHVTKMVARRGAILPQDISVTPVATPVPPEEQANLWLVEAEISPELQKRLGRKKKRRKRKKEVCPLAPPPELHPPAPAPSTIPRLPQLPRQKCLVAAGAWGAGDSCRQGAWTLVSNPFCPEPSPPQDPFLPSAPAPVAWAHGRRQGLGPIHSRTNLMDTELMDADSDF
Summary of the method: (§1)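 Competition binding: displacement of fluorescently labeled bodipy-cyclopamine from recombinant human Smo expressed in HEK-293 cells. Run in 2% fetal calf serum and, separately, in 20% normal human serum. IC50 values are means of at least five experiments.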

[2] = Volume of distribution at steady state in rat; assay type: ADME, organism-based; conditions: in vivo, read-out: Vdss
[3] = organism: Rattus norvegicus; assay: Clearance in rat; assay type: ADME, organism-based; conditions: in vivo
[4] = Half life in rat; assay type: ADME, organism-based; conditions: in vivo
[5] = molecular target: T1, Protein smoothened; assay: Displacement of BODIPY-cyclopamine from human Smo expressed in HEK293 cells in presence of 20% normal human serum; assay type: cell-based; summary of the method: as §1
[6] = Oral bioavailability in rat; assay type: ADME, organism-based; conditions: in vivo
[7] = Oral bioavailability in dog; assay type: ADME, organism-based, Canis lupus familiaris; conditions: in vivo
[8] = Antiproliferative activity against irradiated Ptch +/- mouse medulloblastoma cells; assay type: functional; conditions: Medulloblastoma cell, light or radiation study
Summary of the method: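 Proliferation of irradiated Ptch +/- mouse medulloblastoma cells, which depend on the Hh pathway; readout reported as CC50.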

[9] = Volume of distribution at steady state in dog; assay type: ADME, organism-based, Canis lupus familiaris; conditions: in vivo, read-out: Vdss
[10] = Half life in dog; assay type: ADME, organism-based, Canis lupus familiaris; conditions: in vivo
[11] = organism: Canis familiaris; assay: Clearance in dog; assay type: ADME, organism-based, Canis lupus familiaris; conditions: in vivo
[12] = test system: Mus musculus; assay: Toxicity in mouse medulloblastoma allograft model assessed as body weight loss at 160 mg/kg, po bid for 3 weeks; assay type: organism-based; parameters: dose 160 mg/kg, route oral; conditions: in vivo, 504 h
Summary of the method: (§2)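 Primary mouse medulloblastoma allograft, subcutaneous. Mice randomized when tumors averaged 400 mm³. Oral dosing for 3 weeks, bid at 40, 80, 120 or 160 mg/kg, or 80 mg/kg qd. Compound given as a suspension in 0.24% SDS/0.5% Methocel, with a BID vehicle control. Tumor volume tracked over days; body weight, physical signs and mortality monitored.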

[13] = test system: Mus musculus; assay: Toxicity in mouse medulloblastoma allograft model assessed as body weight loss at 120 mg/kg, po bid for 3 weeks; assay type: organism-based; parameters: dose 120 mg/kg, route oral; conditions: in vivo, 504 h; summary of the method: as §2
[14] = test system: Mus musculus; assay: Toxicity in mouse medulloblastoma allograft model assessed as body weight loss at 80 mg/kg, po qd for 3 weeks; assay type: organism-based; parameters: dose 80 mg/kg, route oral; conditions: in vivo, 504 h; summary of the method: as §2
[15] = AUC in mouse at 160 mg/kg, po; assay type: ADME, organism-based; parameters: dose 160 mg/kg, route oral; conditions: plasma
[16] = AUC in mouse at 40 mg/kg, po; assay type: ADME, organism-based; parameters: dose 40 mg/kg, route oral; conditions: plasma
[17] = AUC in mouse at 80 mg/kg, po; assay type: ADME, organism-based; parameters: dose 80 mg/kg, route oral; conditions: plasma
[18] = test system: Mus musculus; assay: Toxicity in mouse medulloblastoma allograft model assessed as mortality at 80 mg/kg, po qd for 3 weeks; assay type: organism-based; parameters: dose 80 mg/kg, route oral; conditions: in vivo, 504 h
Summary of the method: (§3)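 Primary mouse medulloblastoma allografts grown subcutaneously; mice were randomized once tumors averaged 400 mm³. The compound was given orally as a suspension in 0.24% SDS/0.5% Methocel, either bid for 3 weeks or 80 mg/kg qd. Tolerability was monitored by body-weight loss, visible physical signs and mortality.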

[19] = test system: Mus musculus; assay: Toxicity in mouse medulloblastoma allograft model assessed as body weight loss at 80 mg/kg, po bid for 3 weeks; assay type: organism-based; parameters: dose 80 mg/kg, route oral; conditions: in vivo, 504 h; summary of the method: as §2
[20] = test system: Medulloblastoma cell; assay: Antitumor activity against primary mouse medulloblastoma allograft model assessed as tumor growth inhibition at 120 mg/kg, po bid for 3 weeks; assay type: functional, organism-based; parameters: dose 120 mg/kg; summary of the method: as §2
[21] = test system: Mus musculus; assay: Toxicity in mouse medulloblastoma allograft model assessed as mortality at 160 mg/kg, po bid for 3 weeks; assay type: organism-based; parameters: dose 160 mg/kg, route oral; conditions: in vivo, 504 h; summary of the method: as §3
[22] = test system: Mus musculus; assay: Toxicity in mouse medulloblastoma allograft model assessed as mortality at 40 mg/kg, po bid for 3 weeks; assay type: organism-based; parameters: dose 40 mg/kg, route oral; conditions: in vivo, 504 h; summary of the method: as §3
[23] = test system: Medulloblastoma cell; assay: Antitumor activity against primary mouse medulloblastoma allograft model assessed as tumor growth inhibition at 80 mg/kg, po bid for 3 weeks; assay type: functional, organism-based; parameters: dose 80 mg/kg; summary of the method: as §2
[24] = Plasma protein binding in human assessed as unbound fraction; assay type: ADME, cell-free
[25] = test system: Mus musculus; assay: Toxicity in mouse medulloblastoma allograft model assessed as body weight loss at 40 mg/kg, po bid for 3 weeks; assay type: organism-based; parameters: dose 40 mg/kg, route oral; conditions: in vivo, 504 h; summary of the method: as §2
[26] = test system: Medulloblastoma cell; assay: Antitumor activity against primary mouse medulloblastoma allograft model assessed as tumor growth inhibition at 80 mg/kg, po qd for 3 weeks; assay type: functional, organism-based; parameters: dose 80 mg/kg; summary of the method: as §2
[27] = test system: Mus musculus; assay: Toxicity in mouse medulloblastoma allograft model assessed as visible physical signs at 80 mg/kg, po qd for 3 weeks; assay type: organism-based; parameters: dose 80 mg/kg, route oral; conditions: in vivo, 504 h; summary of the method: as §3
[28] = test system: Mus musculus; assay: Toxicity in mouse medulloblastoma allograft model assessed as visible physical signs at 40 mg/kg, po bid for 3 weeks; assay type: organism-based; parameters: dose 40 mg/kg, route oral; conditions: in vivo, 504 h; summary of the method: as §3
[29] = test system: Mus musculus; assay: Inhibition of Shh pathway in mouse medulloblastoma allograft model assessed as reduction in tumor Gli-1 mRNA expression at 80 mg/kg, po administered as single dose measured after 4 to 12 hrs; assay type: functional
Summary of the method: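 Tumor-bearing medulloblastoma mice given a single oral 80 mg/kg dose. Tumor biopsies taken at timepoints up to 24 h; Hh-pathway inhibition measured as reduction of Gli-1 mRNA.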

[30] = test system: Medulloblastoma cell; assay: Antitumor activity against primary mouse medulloblastoma allograft model assessed as tumor growth inhibition at 160 mg/kg, po bid for 3 weeks; assay type: functional, organism-based; parameters: dose 160 mg/kg; summary of the method: as §2
[31] = test system: Mus musculus; assay: Toxicity in mouse medulloblastoma allograft model assessed as visible physical signs at 160 mg/kg, po bid for 3 weeks; assay type: organism-based; parameters: dose 160 mg/kg, route oral; conditions: in vivo, 504 h; summary of the method: as §3
[32] = test system: Mus musculus; assay: Toxicity in mouse medulloblastoma allograft model assessed as mortality at 120 mg/kg, po bid for 3 weeks; assay type: organism-based; parameters: dose 120 mg/kg, route oral; conditions: in vivo, 504 h; summary of the method: as §3
[33] = test system: Mus musculus; assay: Toxicity in mouse medulloblastoma allograft model assessed as mortality at 80 mg/kg, po bid for 3 weeks; assay type: organism-based; parameters: dose 80 mg/kg, route oral; conditions: in vivo, 504 h; summary of the method: as §3
[34] = test system: Mus musculus; assay: Toxicity in mouse medulloblastoma allograft model assessed as visible physical signs at 80 mg/kg, po bid for 3 weeks; assay type: organism-based; parameters: dose 80 mg/kg, route oral; conditions: in vivo, 504 h; summary of the method: as §3
[35] = test system: Medulloblastoma cell; assay: Antitumor activity against primary mouse medulloblastoma allograft model assessed as tumor growth inhibition at 40 mg/kg, po bid for 3 weeks; assay type: functional, organism-based; parameters: dose 40 mg/kg; summary of the method: as §2
[36] = test system: Mus musculus; assay: Toxicity in mouse medulloblastoma allograft model assessed as visible physical signs at 120 mg/kg, po bid for 3 weeks; assay type: organism-based; parameters: dose 120 mg/kg, route oral; conditions: in vivo, 504 h; summary of the method: as §3

O=C(Nc1ccccc1-c1ccccc1)N1CCN2C(=O)N(C3CC3c3ccccc3)C(=O)C2C1 (stereo in doubt; 6)
IC50 [1]: 35 nM

O=C(Nc1cccc(Cl)c1Cl)N1CCN2C(=O)N([C@@H]3C[C@H]3c3ccccc3)C(=O)[C@H]2C1
IC50 [1]: 1700 nM

CN(C)C(=O)c1cc(Cl)c(NC(=O)N2CCN3C(=O)N([C@H]4C[C@@H]4c4ccccc4)C(=O)[C@@H]3C2)c(Cl)c1
Vd [2]: 2.1 L/kg | clearance [3]: 41 mL/min/kg | IC50 [1]: 77 nM | half-life [4]: 36 min | IC50 [5]: 120 nM

O=C(Nc1cccc(Cl)c1Cl)N1CCN2C(=O)N([C@H]3C[C@@H]3c3ccccc3)C(=O)[C@@H]2C1
bioavailability [6]: 30% | Vd [2]: 8 L/kg | bioavailability [7]: 97% | CC50 [8]: 12 nM | Vd [9]: 2.5 L/kg | half-life [10]: 600 min | clearance [11]: 4 mL/min/kg | clearance [3]: 46 mL/min/kg | IC50 [1]: 230 nM | half-life [4]: 132 min | IC50 [5]: 690 nM

O=C(Nc1ccnn1-c1ccccc1)N1CCN2C(=O)N([C@H]3C[C@@H]3c3ccccc3)C(=O)[C@@H]2C1
Activity [12]: < 10% | bioavailability [6]: 88% | Activity [13]: < 10% | Activity [14]: < 10% | AUC [15]: 24 µM·h | AUC [16]: 6.4 µM·h | AUC [17]: 15 µM·h | Activity [18]: Non-toxic | Activity [19]: < 10% | growth inhibition (GI) [20]: Active | Vd [2]: 2.9 L/kg | bioavailability [7]: 82% | Activity [21]: Non-toxic | Activity [22]: Non-toxic | growth inhibition (GI) [23]: Active | fraction unbound [24]: 0.17 | Activity [25]: < 10% | growth inhibition (GI) [26]: Active | Vd [9]: 1 L/kg | half-life [10]: 150 min | clearance [11]: 5.5 mL/min/kg | Activity [27]: Non-toxic | clearance [3]: 43 mL/min/kg | Activity [28]: Non-toxic | IC50 [1]: 15 nM | inhibition in vivo at 80 mg/kg [29]: > 80% | growth inhibition (GI) [30]: Active | half-life [4]: 78 min | Activity [31]: Non-toxic | Activity [32]: Non-toxic | Activity [33]: Non-toxic | IC50 [5]: 18 nM | Activity [34]: Non-toxic | growth inhibition (GI) [35]: Active | Activity [36]: Non-toxic

N#Cc1cccc(-c2ncccc2NC(=O)N2CCN3C(=O)N([C@H]4C[C@@H]4c4ccccc4)C(=O)[C@@H]3C2)c1
bioavailability [6]: 43% | Vd [2]: 6 L/kg | clearance [3]: 48 mL/min/kg | IC50 [1]: 16 nM | half-life [4]: 228 min | IC50 [5]: 22 nM

C[C@]12CN(C(=O)Nc3ccccc3-c3ccccc3)CCN1C(=O)N([C@H]1C[C@@H]1c1ccccc1)C2=O
IC50 [1]: 1200 nM | IC50 [5]: 1600 nM

O=C(Nc1c(Cl)cc(F)cc1Cl)N1CCN2C(=O)N([C@H]3C[C@@H]3c3ccccc3)C(=O)[C@@H]2C1
IC50 [1]: 180 nM | IC50 [5]: 520 nM

N#Cc1cc(Cl)c(NC(=O)N2CCN3C(=O)N([C@H]4C[C@@H]4c4ccccc4)C(=O)[C@@H]3C2)c(Cl)c1
bioavailability [6]: 56% | Vd [2]: 0.5 L/kg | clearance [3]: 2 mL/min/kg | IC50 [1]: 100 nM | half-life [4]: 324 min | IC50 [5]: 450 nM

CS(=O)(=O)c1cc(Cl)c(NC(=O)N2CCN3C(=O)N([C@H]4C[C@@H]4c4ccccc4)C(=O)[C@@H]3C2)c(Cl)c1
bioavailability [6]: 74% | Vd [2]: 0.6 L/kg | Vd [9]: 0.3 L/kg | half-life [10]: 60 min | clearance [11]: 1.7 mL/min/kg | clearance [3]: 5 mL/min/kg | IC50 [1]: 42 nM | half-life [4]: 192 min | IC50 [5]: 68 nM
